Experimental data published in ChEMBL document CHEMBL1132449, “Pyrroloquinoxaline derivatives as high-affinity and selective 5-HT(3) receptor agonists: synthesis, further structure-activity relationships, and biological studies” (J Med Chem, 1999).

How the values were obtained:
[1] = biological target: T1, Serotonin 3 (5-HT3) receptor (Rattus norvegicus, UniProt P35563+Q9JJ16); experiment: Binding affinity against 5-hydroxytryptamine 3 (5-HT3) receptor from rat cortical homogenate using [3H]zacopride as radioligand
T1 sequence (P35563 whole entry): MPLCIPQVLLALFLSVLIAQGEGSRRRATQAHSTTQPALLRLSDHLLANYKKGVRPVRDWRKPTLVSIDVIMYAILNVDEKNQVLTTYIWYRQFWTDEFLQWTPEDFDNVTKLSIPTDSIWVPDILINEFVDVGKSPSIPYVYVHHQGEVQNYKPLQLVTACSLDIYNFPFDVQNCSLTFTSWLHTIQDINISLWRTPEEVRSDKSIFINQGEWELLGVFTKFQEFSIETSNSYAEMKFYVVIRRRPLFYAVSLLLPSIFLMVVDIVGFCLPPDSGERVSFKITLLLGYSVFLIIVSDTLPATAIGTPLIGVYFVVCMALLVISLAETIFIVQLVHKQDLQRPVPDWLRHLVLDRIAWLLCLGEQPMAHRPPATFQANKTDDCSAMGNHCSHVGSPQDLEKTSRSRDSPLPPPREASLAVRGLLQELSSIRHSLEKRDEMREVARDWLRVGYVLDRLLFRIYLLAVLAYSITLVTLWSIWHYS
T1 sequence (Q9JJ16 whole entry): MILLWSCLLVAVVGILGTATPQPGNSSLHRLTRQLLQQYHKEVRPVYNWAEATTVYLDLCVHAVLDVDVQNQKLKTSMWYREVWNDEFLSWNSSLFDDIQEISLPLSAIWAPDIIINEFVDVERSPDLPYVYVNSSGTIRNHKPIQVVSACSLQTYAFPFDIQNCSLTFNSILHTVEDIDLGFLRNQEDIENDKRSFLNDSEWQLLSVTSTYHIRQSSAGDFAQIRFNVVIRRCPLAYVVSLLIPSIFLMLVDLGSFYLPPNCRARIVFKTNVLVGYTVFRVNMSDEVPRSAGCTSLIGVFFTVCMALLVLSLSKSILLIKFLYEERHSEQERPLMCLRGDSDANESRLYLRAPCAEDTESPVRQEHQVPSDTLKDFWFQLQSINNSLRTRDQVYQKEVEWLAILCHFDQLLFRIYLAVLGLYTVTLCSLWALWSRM
How it was run: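 Male rat cortices, stored at -80 °C, were homogenized in ice-cold 25 mM Tris HCl pH 7.4 and spun at 50000g. Membranes were preincubated 10 min at 37 °C, washed, and resuspended with 10 µM pargyline (10 mg tissue/sample). They were incubated with 0.4 nM (final) [3H]zacopride for 30 min at 25 °C, filtered through PEI-treated GF/B and counted. IC50 came from dose-inhibition curves, mean ± SEM of three determinations.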

[2] = biological target: Serotonin 3 (5-HT3) receptor; experiment: Effective concentration against 5-Hydroxytryptamine 3 receptor by measuring [14C]guanidinium uptake on NG108-15 cells.; assay type: functional, cell-based
NG108-15 [3] = experiment: The compound was tested for efficacy against 5-Hydroxytryptamine 3 receptor by measuring [14C]guanidinium uptake on NG108-15 cells; PA=Partial agonist; assay type: functional, cell-based; conditions: filed as partial agonist
How it was run: (§1)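 NG108-15 cells, grown 2 days, were washed in HEPES saline pH 7.4. They were exposed 10 min at 37 °C to buffer (135 mM NaCl, 10 mM guanidinium) with […] [14C]guanidinium, 1 mM 5-HT, […] and/or 8 drug concentrations. Cells were washed in ice-cold choline buffer, dissolved in NaOH and counted by scintillation. Assays run in triplicate.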

NG108-15 [4] = experiment: The compound was tested for efficacy against 5-Hydroxytryptamine 3 receptor by measuring [14C]guanidinium uptake on NG108-15 cells.; A = Agonist; assay type: functional, cell-based; conditions: filed as agonist; how it was run: as §1
[5] = biological target: T1, Serotonin 3 (5-HT3) receptor; experiment: The compound was tested for the binding affinity against 5-hydroxytryptamine 3 receptor using [3H]zacopride as radioligand.; assay type: protein-complex assay
[6] = biological target: 5-hydroxytryptamine receptor 2A (Rattus norvegicus, UniProt P14842); experiment: The compound was tested for the binding affinity against 5-hydroxytryptamine 2A receptor using [3H]ketanserin as radioligand.
Chain of 5-hydroxytryptamine receptor 2A (P14842 whole entry): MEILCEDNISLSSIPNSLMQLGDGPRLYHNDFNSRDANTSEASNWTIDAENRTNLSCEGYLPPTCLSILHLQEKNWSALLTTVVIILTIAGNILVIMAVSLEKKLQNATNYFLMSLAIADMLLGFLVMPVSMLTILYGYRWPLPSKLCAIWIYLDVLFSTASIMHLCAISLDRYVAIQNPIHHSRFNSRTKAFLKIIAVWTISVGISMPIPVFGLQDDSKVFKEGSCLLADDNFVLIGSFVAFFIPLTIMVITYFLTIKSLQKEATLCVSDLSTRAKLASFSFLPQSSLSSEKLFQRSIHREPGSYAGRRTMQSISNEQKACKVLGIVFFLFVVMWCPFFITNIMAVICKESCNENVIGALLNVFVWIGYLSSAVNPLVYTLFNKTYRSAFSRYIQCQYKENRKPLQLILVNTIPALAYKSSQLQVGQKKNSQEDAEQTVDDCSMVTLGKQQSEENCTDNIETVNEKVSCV

[7] = biological target: T2, 5-hydroxytryptamine receptor 2C (Rattus norvegicus, UniProt P08909); experiment: The compound was tested for the binding affinity against 5-hydroxytryptamine 2C receptor using [3H]Mesulergine as radioligand.
T2 sequence (P08909 whole entry): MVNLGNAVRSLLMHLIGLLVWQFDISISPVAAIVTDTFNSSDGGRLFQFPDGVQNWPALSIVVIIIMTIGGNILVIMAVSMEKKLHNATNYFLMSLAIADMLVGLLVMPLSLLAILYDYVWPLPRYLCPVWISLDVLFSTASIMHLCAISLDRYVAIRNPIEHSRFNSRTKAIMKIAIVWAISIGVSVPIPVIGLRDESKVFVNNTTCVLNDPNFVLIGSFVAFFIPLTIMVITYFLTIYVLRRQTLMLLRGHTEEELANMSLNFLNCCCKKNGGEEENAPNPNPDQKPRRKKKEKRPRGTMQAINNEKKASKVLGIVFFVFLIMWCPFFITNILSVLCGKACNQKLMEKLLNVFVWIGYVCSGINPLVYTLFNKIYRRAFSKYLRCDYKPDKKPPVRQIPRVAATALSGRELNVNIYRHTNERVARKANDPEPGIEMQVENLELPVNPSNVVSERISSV

[8] = The compound was tested for brain to plasma partition in rat; assay type: ADME, organism-based; conditions: brain and plasma, read-out: AUC ratio
How it was run: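 Male CD-COBS rats (175-200 g) received hydrochloride salts in saline i.v. at 5 mg/kg and were killed 60, 120 and 180 min after dosing. Plasma and brain levels were measured by HPLC-UV (254 nm) after liquid-liquid or solid-phase extraction with an internal standard. The ratio is brain-to-plasma AUC_t, 2-3 rats per point.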

[9] = biological target: T1, Serotonin 3 (5-HT3) receptor; experiment: The compound was tested for the binding affinity against 5-hydroxytryptamine 3 receptor using [3H]zacopride as radioligand; assay type: protein-complex assay
[10] = biological target: T3, 5-hydroxytryptamine receptor 1A (Rattus norvegicus, UniProt P19327); experiment: The compound was tested for the binding affinity against 5-hydroxytryptamine 1A receptor using [3H]8-OH-DPAT as radioligand.
T3 sequence (P19327 whole entry): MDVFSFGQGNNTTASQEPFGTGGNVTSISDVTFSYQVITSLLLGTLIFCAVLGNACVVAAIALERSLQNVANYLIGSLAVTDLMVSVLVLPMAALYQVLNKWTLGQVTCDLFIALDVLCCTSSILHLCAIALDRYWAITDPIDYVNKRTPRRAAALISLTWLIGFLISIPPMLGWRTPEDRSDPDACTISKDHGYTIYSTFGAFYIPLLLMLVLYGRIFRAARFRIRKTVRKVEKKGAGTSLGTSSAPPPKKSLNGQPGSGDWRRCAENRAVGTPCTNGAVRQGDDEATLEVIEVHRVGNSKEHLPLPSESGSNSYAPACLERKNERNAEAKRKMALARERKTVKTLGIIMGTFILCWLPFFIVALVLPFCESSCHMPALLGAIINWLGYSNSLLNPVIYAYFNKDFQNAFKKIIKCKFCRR

[11] = biological target: 5-hydroxytryptamine receptor 4 (Cavia porcellus, UniProt O70528); experiment: The compound was tested for the binding affinity against 5-hydroxytryptamine 4 receptor using [3H]GR-113808 as radioligand.
Chain of 5-hydroxytryptamine receptor 4 (O70528 whole entry): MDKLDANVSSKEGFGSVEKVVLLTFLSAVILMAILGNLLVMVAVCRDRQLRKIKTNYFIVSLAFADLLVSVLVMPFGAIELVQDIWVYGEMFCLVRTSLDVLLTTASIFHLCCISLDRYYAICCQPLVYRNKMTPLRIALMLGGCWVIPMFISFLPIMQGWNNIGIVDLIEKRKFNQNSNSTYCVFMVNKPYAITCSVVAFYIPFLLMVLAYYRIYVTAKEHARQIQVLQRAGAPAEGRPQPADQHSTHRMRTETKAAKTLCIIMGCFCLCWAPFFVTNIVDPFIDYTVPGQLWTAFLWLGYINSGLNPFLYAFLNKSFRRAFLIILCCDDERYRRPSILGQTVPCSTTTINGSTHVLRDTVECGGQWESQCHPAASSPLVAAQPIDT

[12] = biological target: 5-hydroxytryptamine receptor 1B (Rattus norvegicus, UniProt P28564); experiment: The compound was tested for the binding affinity against 5-hydroxytryptamine 1B receptor using [3H]5-HT as radioligand.
Chain of 5-hydroxytryptamine receptor 1B (P28564 whole entry): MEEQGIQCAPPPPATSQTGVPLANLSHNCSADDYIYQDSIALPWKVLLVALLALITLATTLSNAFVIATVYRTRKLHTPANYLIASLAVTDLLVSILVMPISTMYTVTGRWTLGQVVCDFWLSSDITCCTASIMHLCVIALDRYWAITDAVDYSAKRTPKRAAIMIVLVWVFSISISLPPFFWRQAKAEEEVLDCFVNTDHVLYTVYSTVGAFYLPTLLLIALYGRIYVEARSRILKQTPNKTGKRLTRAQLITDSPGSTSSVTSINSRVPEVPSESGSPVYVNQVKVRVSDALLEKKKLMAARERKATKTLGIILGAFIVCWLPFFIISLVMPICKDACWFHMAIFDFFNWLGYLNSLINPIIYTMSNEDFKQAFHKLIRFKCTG

[13] = biological target: T1, Serotonin 3 (5-HT3) receptor; experiment: The compound was tested for binding affinity against 5-hydroxytryptamine 3 receptor from NG108-15 cells using [3H]zacopride as radioligand; assay type: cell-based
How it was run: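 NG108-15 cells were grown in DMEM with 10% inactivated FCS plus HAT at 37 °C, 10% CO2, harvested by shaking and pelleted. About 420 000 cells/sample in 50 mM Tris HCl pH 7.5 with 25 mM NaCl were incubated with 0.4 nM (final) [3H]zacopride for 60 min at 25 °C, then filtered and counted. IC50 is mean ± SEM of three determinations.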

Structure (SMILES): Clc1cc2nc(N3CCN(Cc4ccccc4)CC3)c3cccn3c2cc1Cl
- IC50 [1]: 0.118 µM

Structure (SMILES): Cc1cc2nc(N3CCN(C)CC3)c3cccn3c2cc1C
- IC50 [1]: 0.03 µM

Structure (SMILES): Fc1ccc2c(c1)nc(N1CCN(Cc3ccccc3)CC1)c1cccn12
- EC50 [2]: 0.0042 µM
- Efficacy (NG108-15 [3]): Partial agonist
- IC50 [1]: 0.013 µM

Structure (SMILES): CN1CCN(c2nc3ccccc3c3ccnn23)CC1
- EC50 [2]: 0.0027 µM
- Efficacy (NG108-15 [4]): Agonist
- IC50 [1]: 0.0016 µM

Structure (SMILES): c1csc(CN2CCN(c3nc4ccccc4n4cccc34)CC2)c1
- IC50 [1]: 0.022 µM

Structure (SMILES): Fc1cccc2nc(N3CCN(CC4N=NN=N4)CC3)c3cccn3c12
- IC50 [1]: 0.69 µM

Structure (SMILES): c1ccc2nc(N3CCNCC3)ccc2c1 [QUIPAZINE]
- Ki [5]: 0.00631 µM
- Efficacy (NG108-15 [3]): Partial agonist
- Ki [6]: 0.794 µM
- IC50 [1]: 0.0038 µM
- Ki [7]: 0.316 µM

Structure (SMILES): CN1[C@@H]2CC[C@H]1C[C@@H](OC(=O)c1cc(Cl)cc(Cl)c1)C2 [BEMESETRON]
- IC50 [1]: 0.097 µM

Structure (SMILES): CN1CCN(c2nc3cc(C#N)ccc3n3cccc23)CC1
- IC50 [1]: 0.104 µM

Structure (SMILES): CN1CCN(C2=NC=CN3CCN=C23)CC1
- IC50 [1]: 3.65 µM

Structure (SMILES): Cc1[nH]c2ccc(O)cc2c1CCN
- Ki [5]: 0.2 µM

Structure (SMILES): c1ccc(CN2CCN(c3nc4cccnc4n4cccc34)CC2)cc1
- EC50 [2]: 0.032 µM
- Efficacy (NG108-15 [3]): Partial agonist
- IC50 [1]: 0.0023 µM

Structure (SMILES): OCCN1CCN(c2nc3cccc(F)c3n3cccc23)CC1
- EC50 [2]: 0.054 µM
- Kp [8]: 20.3
- Efficacy (NG108-15 [3]): Partial agonist
- Ki [9]: 0.00794 µM
- Ki [10]: 0.501 µM
- Ki [11]: > 10 µM
- Ki [6]: 0.501 µM
- IC50 [1]: 0.0082 µM
- Ki [12]: 1.58 µM
- Ki [7]: 2 µM

Structure (SMILES): Cc1ccc2c(c1)nc(N1CCNCC1)c1cccn12
- IC50 [1]: 0.0164 µM

Structure (SMILES): CN1CCN(c2nc3ccccc3n3ccnc23)CC1
- EC50 [2]: 0.015 µM
- Efficacy (NG108-15 [4]): Agonist
- IC50 [1]: 0.0038 µM

Structure (SMILES): CN1CCN(c2nc3cc(OCc4ccccc4)ccc3n3cccc23)CC1
- IC50 [1]: 0.225 µM

Structure (SMILES): Cc1ccc2c(c1)nc(N1CCN(Cc3ccccc3)CC1)c1cccn12
- IC50 [1]: 0.024 µM

Structure (SMILES): Fc1ccc2c(c1)nc(N1CCN(Cc3ccco3)CC1)c1cccn12
- EC50 [2]: 0.0066 µM
- Efficacy (NG108-15 [3]): Partial agonist
- IC50 [1]: 0.011 µM

Structure (SMILES): c1csc(CN2CCN(c3nc4cccnc4n4cccc34)CC2)c1
- IC50 [13]: 0.0064 µM
- Ki [5]: 0.00316 µM
- Ki [10]: > 10 µM
- Ki [11]: > 10 µM
- Ki [6]: 1.58 µM
- IC50 [1]: 0.0036 µM
- Ki [12]: 3.98 µM
- Ki [7]: > 10 µM

Structure (SMILES): CN1CCN(c2nc3cc(F)ccc3n3cccc23)CC1
- EC50 [2]: 0.003 µM
- Efficacy (NG108-15 [4]): Agonist
